An excerpt weighted towards active compounds, which were near 2.6% of everything screened.
Platelet DG rel = inhibitors of platelet dense granule secretion, primary screen, cell-based, MLPCN, human platelets; AID 1663, 2009; 300,000 tested, 0.22% active; inhibition, %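 (compounds screened at 7.5 µM in platelet-rich plasma)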; human platelet-rich plasma, SFLLRN dense granule ATP release, luminescence;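 active = mean replicate score, as percent of positive control, at or above 50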
SENP8 block-1 = human SENP8 protease inhibitors, primary screen, biochemical, fluorescence, Nedd8 protein substrate, uHTS; recombinant SENP8; inhibition, % at 20 µM; 360,000 tested, 0.64% active; in the data active = inhibition mostly above about 40%, no sharp cut-off; inactive = mostly below about 27%
Target sequence (Q96LD8 whole entry, looked up): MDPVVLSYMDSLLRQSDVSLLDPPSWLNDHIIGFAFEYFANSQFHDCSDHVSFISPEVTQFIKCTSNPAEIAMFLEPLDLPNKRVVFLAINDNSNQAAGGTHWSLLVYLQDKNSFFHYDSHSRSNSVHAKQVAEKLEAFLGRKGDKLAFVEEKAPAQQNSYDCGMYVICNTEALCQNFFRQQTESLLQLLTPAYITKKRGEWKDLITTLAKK
SENP1 inh = human SENP1 catalytic domain inhibitors, primary screen, biochemical, FRET, uHTS | recombinant SENP1 catalytic domain, CyPet-SUMO1-YPet FRET cleavage | Sentrin-specific protease 1 (Homo sapiens), Q9P0U3 | inhibition, % at 10 µM | 360,000 tested, 0.21% active;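 active = inhibition at least 30% at 10 µM, raw YFP signal under a set limit, fluorescence ratio 0.5 to 1.5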
Target sequence (Q9P0U3 419-644 limits assumed): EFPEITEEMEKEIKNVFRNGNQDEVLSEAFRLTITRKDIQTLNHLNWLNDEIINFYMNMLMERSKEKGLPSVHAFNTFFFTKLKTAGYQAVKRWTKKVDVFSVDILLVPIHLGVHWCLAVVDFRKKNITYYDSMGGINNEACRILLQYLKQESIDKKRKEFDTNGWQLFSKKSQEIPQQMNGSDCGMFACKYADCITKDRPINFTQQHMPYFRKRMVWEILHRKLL
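Controls: no-enzyme wells low, DMSO-plus-enzyme wells high control. Test system: human recombinant His6-tagged SENP1 catalytic domain enzyme. Reagent: SFCypet-SUMO1-SFYpet FRET protein substrate, 25 nM final. Doses: one dose per compound, 10 µM, 0.5% DMSO. Detection: FRET, CFP and YFP emission. Timing: 50 min reaction at room temperature.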
SENP6 inh = SENP6 protease inhibitors, primary screen, biochemical, luminescence, uHTS. Recombinant SENP6 catalytic domain, aminoluciferin luminescence. inhibition, % at 10 µM. 330,000 tested, 1.8% active. AID 2599, 2010;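 active = inhibition above about 50% at the single tested dose, limit read from the data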
SENP8 block-2 = SENP8 protease inhibitors, primary screen, biochemical, luminescence; Sentrin-specific protease 8 (Homo sapiens), Q96LD8; purified SENP8, Z-RLRGG-aminoluciferin cleavage; inhibition, % at 10 µM; 330,000 tested, 1.2% active; AID 2540, 2010; in the data active = inhibition above about 50%
SENP7 inh = SENP7 protease inhibitors, primary screen, biochemical, luminescence, uHTS. AID 434973, 2010. 330,000 tested, 1.5% active. Sentrin-specific protease 7 (Homo sapiens), Q9BQF6. recombinant SENP7, Z-RLRGG-aminoluciferin luminescence, 40 min. inhibition, % at 5 µM;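 active = inhibition above about 50% at the single test dose, limit read from the data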
SENP8 confirm = SENP8 protease inhibitors, retest, confirmation, biochemical, luminescence, single concentration | Recombinant SENP8, Z-RLRGG-aminoluciferin luminescence, 60 min | shares compounds with SENP7 inh | 6,200 tested, 40% active | AID 488912, 2010 | inhibition, % at 12.5 µM;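 active = mean inhibition across replicates above about 50%, limit read from the data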
SENP6 confirm = SENP6 protease inhibitors, confirmation, biochemical, luminescence, single concentration | shares compounds with SENP7 inh | recombinant SENP6, Z-RLRGG-aminoluciferin luminescence | inhibition, % at 12.5 µM | 6,200 tested, 58% active | AID 488915, 2010
SENP7 conf = SENP7 protease inhibitors, retest, confirmation, biochemical, luminescence, single concentration; shares compounds with SENP7 inh; inhibition, % at 12.5 µM; 6,200 tested, 69% active; AID 488917, 2010; recombinant SENP7, Z-RLRGG-aminoluciferin luminescence, 40 min
Casp3 SENP sel = caspase-3 protease inhibitors, confirmation, selectivity assay for SENP inhibitor project, biochemical, single concentration; shares compounds with SENP7 inh; purified caspase-3, Z-DEVD-aminoluciferin luminescence, 60 min; inhibition, % at 12.5 µM; 6,200 tested, 60% active; AID 488918, 2010;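 active = mean inhibition above about 50%, limit read from the data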
Target sequence (P42574 28-227 limits assumed): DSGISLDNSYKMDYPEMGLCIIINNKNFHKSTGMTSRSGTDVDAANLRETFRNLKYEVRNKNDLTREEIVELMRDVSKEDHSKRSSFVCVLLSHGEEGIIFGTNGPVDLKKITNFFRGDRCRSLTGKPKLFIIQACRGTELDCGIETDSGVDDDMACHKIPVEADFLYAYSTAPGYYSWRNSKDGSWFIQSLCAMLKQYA
SENP luc ctr = luminescence interference (SENP counter-screen); shares compounds with SENP7 inh; Pre-incubated SENP8/Z-RLRGG-aminoluciferin, luciferase luminescence interference; inhibition, % at 12.5 µM; 6,200 tested, 39% active; AID 488919;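 active = mean inhibition above about 50% when retested at one dose, limit read from the data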
Numbers stand for hits; – = inactive; ? = inconclusive; · = no result shown.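 Rule for the calls, unless noted: active = mean inhibition above about 50% in the one-dose retest (limit read from the data); inactive = the rest.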

SMILES	Platelet DG rel	SENP8 block-1	SENP1 inh	SENP6 inh	SENP8 block-2	SENP7 inh	SENP8 confirm	SENP6 confirm	SENP7 conf	Casp3 SENP sel	SENP luc ctr
NC(=S)n1[nH]c(-c2ccc([N+](=O)[O-])cc2)c(N=Nc2cccc(Cl)c2)c1=O	–	–	–	–	–	–	·	·	·	·	·
Cc1ccc(NC(=O)Nc2ccccc2C(=O)NCc2ccccc2)cc1	–	–	–	–	–	73	–	–	76	56	–
COc1ccccc1NC(=S)Nc1cccc2cnccc12	–	–	–	91.2	–	81.5	–	–	–	–	–
O=C1CNC(=S)N1c1nc(-c2ccccc2)cs1	–	–	–	96	88	88	–	–	–	–	–
CC1CCCC(NC(=O)Cn2c(Cl)nc3c2c(=O)n(C)c(=O)n3C)C1C (stereo not drawn)	·	–	–	–	–	–	·	·	·	·	·
Oc1cccc(/C=N/N=C/c2cccc(O)c2O)c1O	?	–	–	96	92	94	94	94	100	92	–
CN1/C(=C/C=C(C#N)C#N)C(C)(C)c2ccccc21	–	–	–	–	–	–	·	·	·	·	·
CCO/C=C1/C(=O)N(c2ccc(OC)cc2)C(=O)c2ccccc21	–	–	–	63	–	–	–	70	–	–	–
CCOC(=O)c1sc(NC(=O)C(C)Sc2nnc(N)s2)nc1C (stereo not drawn)	–	–	–	–	–	–	·	·	·	·	·
COC(=O)/C=c1/s/c(=C(/C#N)C(=O)N2CCOCC2)n(-c2ccccc2)c1=O	–	–	–	–	–	–	·	·	·	·	·
Cc1ccc(C(=O)Nc2ccc3c(c2)OCO3)cc1	–	–	–	69	–	–	68	68	90	83	–
N#Cc1c(SCc2ccc(Cl)cc2)sc(C(=O)c2ccccc2)c1N	–	–	–	–	–	–	·	·	·	·	·
CS(=O)(=O)c1cccc(C(=O)Nc2cccc(-c3nc4ccccc4[nH]3)c2)c1	–	–	–	96	91	96	96	97	102	–	96
CN(C)c1ccc(N=Nc2cccc3ccoc23)cc1	–	–	–	86	84	90	77	77	94	–	–
Cc1ccc2c(c1)-c1nc3ccccc3cc1C2=NC1CCCCC1	·	–	–	·	·	·	·	·	·	·	·
COc1cccc(NC(=O)c2ccc(NCCCN3CC(C)CC(C)C3)c([N+](=O)[O-])c2)c1 (stereo not drawn)	–	–	–	·	·	·	·	·	·	·	·
CC(=O)c1ccccc1NC(=O)COC(=O)CCC1CCCC1	·	–	–	–	–	–	·	·	·	·	·
COC(=O)c1ccc(COc2ccc(C)c(C)c2)o1	–	–	–	–	–	–	·	·	·	·	·
Clc1ccc(-c2nc(-c3cc4cc(Cl)ccc4o3)cs2)cc1	–	–	–	–	–	–	·	·	·	·	·
COc1cccc2c1C(=O)O/C2=C/c1ccc2c(c1)OCO2	–	–	–	–	88	98	–	–	–	74	–
COc1ccc(-c2nc(C#N)c(NCc3ccc(C)cc3)o2)cc1OC	–	–	–	–	–	–	·	·	·	·	·
COc1cc([N+](=O)[O-])ccc1-c1ccc(/C=C2\C(=O)ON=C2c2ccccc2)o1	·	–	–	·	·	·	·	·	·	·	·
O=C(C1CCCCC1)N1CCCc2ccccc21	–	–	–	–	–	–	·	·	·	·	·
Cc1ccsc1/C=N/NC(=O)c1sccc1C	–	–	–	88.4	84.1	93.0	–	91.5	100.6	93.8	–
Nc1nn(-c2cccc(F)n2)cc1-c1ccc(Cl)cc1	–	–	–	62	52	88	–	–	–	–	–
SMILES	Platelet DG rel	SENP8 block-1	SENP1 inh	SENP6 inh	SENP8 block-2	SENP7 inh	SENP8 confirm	SENP6 confirm	SENP7 conf	Casp3 SENP sel	SENP luc ctr
Cc1cc(C(=O)Nc2ccc(C(=O)O)cc2)c(C)o1	–	–	–	80	68	74	–	61	88	91	65
O=[N+]([O-])c1ccc(O)c(/C=N/NC(=S)Nc2ccc(Cl)cc2Cl)c1	–	–	–	94.2	87.5	57.1	76.7	85.3	54.7	–	–
O=C(O)c1nc(NCCc2ccccc2)ncc1Cl	–	–	–	–	–	–	·	·	·	·	·
Cc1cc(C)cc(C(=O)NC(=S)Nc2ccc3c(c2)OCCO3)c1	–	–	–	84	–	–	–	–	–	–	–
CCOc1cccc(C(=O)Nc2ccc3c(c2)OCCO3)c1	–	–	–	69.1	–	64.6	66.2	63.1	89.2	77.0	69.0
COc1cccc(CNc2ncc(Br)cc2Br)c1O	–	40	–	–	–	–	·	·	·	·	·
COc1cc(C(=O)Nc2sc3c(c2C(=O)O)CCC3)cc(OC)c1OC	–	–	–	–	–	–	·	·	·	·	·
Clc1ccc(CN=C2Nc3ccccc3CS2)cc1	–	–	–	69	–	60	66	68	87	–	80
COc1ccc2c(c1)OC[C@H]1[C@H]2N2C(=O)CN(Cc3ccc(C)cc3)C(=O)[C@@]2(C)[C@H]1c1ccccc1	·	–	–	–	–	–	·	·	·	·	·
CCN(CC)CCCNC(=O)c1ccc2c3n(nc2c1)-c1ccc(Cl)cc1CO3	–	–	–	–	–	–	·	·	·	·	·
O=C(COC(=O)c1c[nH]c2ccccc12)Nc1cccc(F)c1	·	–	–	–	–	–	·	·	·	·	·
O=C(N/N=C/c1ccc(O)c([N+](=O)[O-])c1)c1ccncc1	–	–	–	57	–	–	–	–	66	79	–
O=[N+]([O-])c1nn(-c2ccc3c(c2)OCCO3)n(O)c1=NCCCO	–	–	–	–	–	–	·	·	·	·	·
CCc1ccc(/C=C/C(=O)c2ccc(N3CCOCC3)cc2)cc1	–	–	–	–	–	–	·	·	·	·	·
O=C(Nc1nc2ccccc2[nH]1)c1cccc(Cl)c1	–	–	–	57	–	68	–	–	86	66	–

Screening data deposited in PubChem BioAssay by several laboratories.
